Laboratory results reported in ChEMBL document CHEMBL4699542, “Design and synthesis of novel methoxypyridine-derived gamma-secretase modulators” (Bioorg Med Chem, 2020).
Values after ≈ are worked out from the molar mass of the structure shown.

How the values were obtained:
[1] = Metabolic stability in human liver microsomes assessed as parent compound remaining at 1 uM incubated for 30 mins; assay type: ADME, Microsome; details: microsomes, 0.5 h, 1 µM
How it was run: (§1)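 Test compound at 1 μM incubated 30 min with human, rat or mouse liver microsomes (1 mg/mL); parent remaining expressed as %.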

[2] = Kinetic aqueous solubility of the compound in pH 7.4 PBS buffer by UV/Visible absorbance analysis; assay type: physicochemical; details: read-out: Kinetic_solubility
How it was run: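 Kinetic solubility determined in PBS at pH 7.4 by UV/Vis absorbance, reported in μM.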

Cytochrome P450 1A2 = target: T1, Cytochrome P450 1A2 (Homo sapiens, UniProt P05177); test: Inhibition of recombinant CYP1A2 (unknown origin) by fluorescence-based assay; assay type: ADME
T1 sequence (P05177 whole entry): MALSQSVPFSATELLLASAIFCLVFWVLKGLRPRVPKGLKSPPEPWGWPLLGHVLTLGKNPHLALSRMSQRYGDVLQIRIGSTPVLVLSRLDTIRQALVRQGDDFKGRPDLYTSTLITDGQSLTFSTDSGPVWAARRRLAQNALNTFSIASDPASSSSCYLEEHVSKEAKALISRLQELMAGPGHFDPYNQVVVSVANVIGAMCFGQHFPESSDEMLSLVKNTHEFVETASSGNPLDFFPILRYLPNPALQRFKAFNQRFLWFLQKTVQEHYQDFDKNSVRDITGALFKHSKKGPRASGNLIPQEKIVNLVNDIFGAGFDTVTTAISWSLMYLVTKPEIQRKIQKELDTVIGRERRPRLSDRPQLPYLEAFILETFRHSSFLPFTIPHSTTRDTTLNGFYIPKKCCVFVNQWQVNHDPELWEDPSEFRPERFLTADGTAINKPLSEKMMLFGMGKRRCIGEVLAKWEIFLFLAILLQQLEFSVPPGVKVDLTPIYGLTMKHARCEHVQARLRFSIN
How it was run: (§2)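 Recombinant CYP isoforms (five tested) screened for inhibition in fluorescence-based assays; IC50 in μM.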

Gamma-secretase = test: Modulation of gamma secretase in human SH-SY5Y cells overexpressing wild type APP751 assessed as inhibition of amyloid beta (35 to 42 residues) formation incubated for overnight by ELISA; assay type: cell-based
How it was run: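 SHSY5Y-APP751 cells plated at 75K/well and incubated overnight at 37 °C, then treated 24 h over 10 concentrations ([…]–10 μM, 1:3.16 steps, in duplicate). Medium Aβ42 measured by sandwich ELISA (Aβ35–42 capture, AP-conjugated Aβ1–12 detection, CDP-Star luminescence) against an Aβ42 standard curve.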

Cytochrome P450 3A4 = Cytochrome P450 3A4 (Homo sapiens, UniProt P08684); test: Inhibition of recombinant CYP3A4 (unknown origin) by fluorescence-based assay; assay type: ADME
Cytochrome P450 2D6 = Cytochrome P450 2D6 (Homo sapiens, UniProt P10635); test: Inhibition of recombinant CYP2D6 (unknown origin) by fluorescence-based assay; assay type: ADME; how it was run: as §2
Cytochrome P450 2C19 = Cytochrome P450 2C19 (Homo sapiens, UniProt P33261); test: Inhibition of recombinant CYP2C19 (unknown origin) by fluorescence-based assay; assay type: ADME; how it was run: as §2
[3] = Metabolic stability in rat liver microsomes assessed as parent compound remaining at 1 uM incubated for 30 mins; assay type: ADME, Microsome; details: 0.5 h; how it was run: as §1
Cytochrome P450 2C9 = Cytochrome P450 2C9 (Homo sapiens, UniProt P11712); test: Inhibition of recombinant CYP2C9 (unknown origin) by fluorescence-based assay; assay type: ADME; how it was run: as §2
[4] = Metabolic stability in mouse liver microsomes assessed as parent compound remaining at 1 uM incubated for 30 mins; assay type: ADME, Microsome; details: 0.5 h; how it was run: as §1
[5] = target: Voltage-gated inwardly rectifying potassium channel KCNH2 (Homo sapiens, UniProt Q12809); test: Inhibition of human ERG expressed in HEK293 cells by patch clamp assay; assay type: cell-based
[6] = Volume of distribution at steady state in CD-1 mouse at 1 mg/kg, iv administered as single dose measured up to 24 hrs; assay type: ADME, organism-based; details: in vivo
How it was run: (§3)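 Male CD-1 mice, 6–8 weeks old, single tail-vein dose in 3% NMP/45% PEG300/12% ethanol/40% sterile water. Retro-orbital plasma (K3EDTA) taken at 0.083, 0.25, 0.5, 1, 2, 4, 8 and 24 h, n=3/timepoint, analysed by HPLC/MS/MS. Non-compartmental analysis (Model 201, uniform weighting); Tmax read directly from the data.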

[7] = Cmax in CD-1 mouse at 1 mg/kg, iv administered as single dose measured up to 24 hrs; assay type: ADME, organism-based; set-up: route intravenous, dose 1 mg/kg, time <=24; details: in vivo
How it was run: (§4)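 Male CD-1 mice, 6–8 weeks old, single dose by tail vein (1 mg/kg, 3% NMP/45% PEG300/12% ethanol/40% water) or oral gavage (5 mg/kg, 5% NMP/95% PEG300). Retro-orbital plasma sampled 0.083 (iv only) to 24 h, n=3/timepoint, and analysed by HPLC/MS/MS. Non-compartmental analysis. Half-life taken from the terminal phase using ≥3 non-zero points after Tmax.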

[8] = AUC infinity in CD-1 mouse at 1 mg/kg, iv administered as single dose measured up to 24 hrs; assay type: ADME, organism-based; set-up: route intravenous, dose 1 mg/kg, time <=24; details: in vivo; how it was run: as §4
[9] = AUClast in CD-1 mouse at 1 mg/kg, iv administered as single dose measured up to 24 hrs; assay type: ADME, organism-based; set-up: route intravenous, dose 1 mg/kg, time <=24; details: in vivo; how it was run: as §4
[10] = Half life in CD-1 mouse at 1 mg/kg, iv administered as single dose measured up to 24 hrs; assay type: ADME, organism-based; details: mouse, in vivo, 1 mg/kg, 24 h; how it was run: as §4
[11] = AUC infinity in CD-1 mouse at 5 mg/kg, po administered as single dose measured up to 24 hrs; assay type: ADME, organism-based; set-up: route oral, dose 5 mg/kg, time <=24; details: in vivo; how it was run: as §4
[12] = Tmax in CD-1 mouse at 5 mg/kg, po administered as single dose measured up to 24 hrs; assay type: ADME, organism-based; details: in vivo
How it was run: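 Male CD-1 mice, 6–8 weeks old, single oral gavage dose in 5% NMP/95% PEG300. Plasma (K3EDTA, retro-orbital, under isoflurane) taken at 0.25, 0.5, 1, 2, 4, 8 and 24 h, n=3/timepoint, analysed by HPLC/MS/MS. Non-compartmental extravascular analysis (Model 200); Tmax taken directly from the data.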

[13] = Ratio of drug concentration in CD-1 mouse brain to plasma at 5 mg/kg, po measured after 1 hr; assay type: ADME, organism-based
How it was run: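 Male CD-1 mice dosed once iv (1 mg/kg) or by oral gavage (5 mg/kg). Brain and plasma collected 1 h post dose (n=3/timepoint). Drug levels by HPLC/MS/MS; brain/plasma ratio calculated from these levels.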

[14] = Oral bioavailability in CD-1 mouse at 5 mg/kg administered as single dose measured up to 24 hrs; assay type: ADME, organism-based; details: in vivo
How it was run: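 CD-1 mouse PK after single iv (1 mg/kg) and oral gavage (5 mg/kg) dosing, with plasma sampled to 24 h (n=3/timepoint) and measured by HPLC/MS/MS. F(%) = (AUC0-inf po × Dose iv)/(AUC0-inf iv × Dose po) × 100.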

[15] = Apparent permeability from apical to basolateral membrane in MDCK-MDR1 cells; assay type: ADME, cell-based, Canis lupus familiaris; details: dog
How it was run: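 Apical-to-basolateral apparent permeability (×10⁻⁶ cm/s) measured across MDR1-MDCK cell monolayers.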

[16] = Cmax in CD-1 mouse at 5 mg/kg, po administered as single dose measured up to 24 hrs; assay type: ADME, organism-based; set-up: route oral, dose 5 mg/kg, time <=24; details: in vivo; how it was run: as §4
[17] = Tmax in CD-1 mouse at 1 mg/kg, iv administered as single dose measured up to 24 hrs; assay type: ADME, organism-based; details: in vivo; how it was run: as §3
[18] = AUClast in CD-1 mouse at 5 mg/kg, po administered as single dose measured up to 24 hrs; assay type: ADME, organism-based; set-up: route oral, dose 5 mg/kg, time <=24; details: in vivo; how it was run: as §4
[19] = Ratio of drug concentration in CD-1 mouse brain to plasma at 0.4 mg/kg, iv measured after 1 hr; assay type: ADME, organism-based
[20] = Efflux ratio of apparent permeability from basolateral to apical membrane over apical to basolateral membrane in MDCK-MDR1 cells; assay type: ADME, cell-based, Canis lupus familiaris; details: dog
How it was run: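 Calculated as B-A/A-B apparent permeability ratio across MDR1-MDCK cell monolayers; A-B permeability expressed as ×10⁻⁶ cm/s.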

Chain of Cytochrome P450 2D6 (P10635 whole entry): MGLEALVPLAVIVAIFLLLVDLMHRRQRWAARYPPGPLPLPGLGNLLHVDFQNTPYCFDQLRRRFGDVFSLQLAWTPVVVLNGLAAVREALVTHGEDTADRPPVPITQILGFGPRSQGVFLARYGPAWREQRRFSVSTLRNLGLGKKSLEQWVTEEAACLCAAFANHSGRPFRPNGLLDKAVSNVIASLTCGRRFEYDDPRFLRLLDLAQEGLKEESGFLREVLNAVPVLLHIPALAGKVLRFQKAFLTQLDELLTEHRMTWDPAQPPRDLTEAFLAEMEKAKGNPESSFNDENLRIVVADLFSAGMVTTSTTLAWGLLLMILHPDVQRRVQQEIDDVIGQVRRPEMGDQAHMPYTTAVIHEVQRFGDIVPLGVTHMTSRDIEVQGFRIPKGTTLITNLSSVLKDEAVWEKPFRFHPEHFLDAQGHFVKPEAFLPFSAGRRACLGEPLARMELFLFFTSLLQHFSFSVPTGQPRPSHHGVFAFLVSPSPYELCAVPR
Chain of Cytochrome P450 2C19 (P33261 whole entry): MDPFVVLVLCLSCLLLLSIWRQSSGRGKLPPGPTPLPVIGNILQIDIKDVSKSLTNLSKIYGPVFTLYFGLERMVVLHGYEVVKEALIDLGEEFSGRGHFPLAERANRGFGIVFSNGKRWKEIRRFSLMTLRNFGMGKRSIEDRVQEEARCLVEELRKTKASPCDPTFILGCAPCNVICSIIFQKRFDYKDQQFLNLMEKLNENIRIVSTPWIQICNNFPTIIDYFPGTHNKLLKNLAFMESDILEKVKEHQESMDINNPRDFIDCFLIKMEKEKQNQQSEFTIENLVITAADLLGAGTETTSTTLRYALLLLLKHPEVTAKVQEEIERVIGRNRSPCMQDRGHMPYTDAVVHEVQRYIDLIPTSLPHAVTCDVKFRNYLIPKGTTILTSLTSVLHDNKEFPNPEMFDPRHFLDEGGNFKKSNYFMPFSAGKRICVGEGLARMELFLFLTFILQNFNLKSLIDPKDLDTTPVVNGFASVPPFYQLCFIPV
Chain of Cytochrome P450 2C9 (P11712 whole entry): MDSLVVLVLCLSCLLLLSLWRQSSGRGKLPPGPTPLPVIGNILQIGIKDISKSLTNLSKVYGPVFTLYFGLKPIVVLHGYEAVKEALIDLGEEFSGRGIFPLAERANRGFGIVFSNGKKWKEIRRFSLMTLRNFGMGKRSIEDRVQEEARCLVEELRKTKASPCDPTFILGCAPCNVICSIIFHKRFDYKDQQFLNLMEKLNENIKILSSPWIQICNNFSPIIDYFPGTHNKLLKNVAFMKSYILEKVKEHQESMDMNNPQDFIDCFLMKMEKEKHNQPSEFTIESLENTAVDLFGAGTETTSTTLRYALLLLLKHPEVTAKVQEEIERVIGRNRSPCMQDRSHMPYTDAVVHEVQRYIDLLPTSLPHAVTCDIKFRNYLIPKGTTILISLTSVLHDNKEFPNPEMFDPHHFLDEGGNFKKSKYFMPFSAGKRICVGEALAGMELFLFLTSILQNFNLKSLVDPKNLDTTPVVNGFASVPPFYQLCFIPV
Chain of Cytochrome P450 3A4 (P08684 whole entry): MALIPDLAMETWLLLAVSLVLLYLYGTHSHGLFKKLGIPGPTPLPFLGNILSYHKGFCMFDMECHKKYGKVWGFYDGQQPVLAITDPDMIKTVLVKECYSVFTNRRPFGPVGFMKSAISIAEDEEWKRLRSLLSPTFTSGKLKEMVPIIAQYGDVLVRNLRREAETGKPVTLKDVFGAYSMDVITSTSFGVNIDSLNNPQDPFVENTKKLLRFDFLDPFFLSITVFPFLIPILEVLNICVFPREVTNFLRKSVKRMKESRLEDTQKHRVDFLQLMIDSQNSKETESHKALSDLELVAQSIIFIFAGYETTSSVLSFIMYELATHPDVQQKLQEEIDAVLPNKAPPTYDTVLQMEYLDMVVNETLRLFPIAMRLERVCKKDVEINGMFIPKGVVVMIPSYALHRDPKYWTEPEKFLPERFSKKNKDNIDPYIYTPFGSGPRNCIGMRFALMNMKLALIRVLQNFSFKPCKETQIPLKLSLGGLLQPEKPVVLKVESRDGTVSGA
Chain of Voltage-gated inwardly rectifying potassium channel KCNH2 (Q12809 whole entry): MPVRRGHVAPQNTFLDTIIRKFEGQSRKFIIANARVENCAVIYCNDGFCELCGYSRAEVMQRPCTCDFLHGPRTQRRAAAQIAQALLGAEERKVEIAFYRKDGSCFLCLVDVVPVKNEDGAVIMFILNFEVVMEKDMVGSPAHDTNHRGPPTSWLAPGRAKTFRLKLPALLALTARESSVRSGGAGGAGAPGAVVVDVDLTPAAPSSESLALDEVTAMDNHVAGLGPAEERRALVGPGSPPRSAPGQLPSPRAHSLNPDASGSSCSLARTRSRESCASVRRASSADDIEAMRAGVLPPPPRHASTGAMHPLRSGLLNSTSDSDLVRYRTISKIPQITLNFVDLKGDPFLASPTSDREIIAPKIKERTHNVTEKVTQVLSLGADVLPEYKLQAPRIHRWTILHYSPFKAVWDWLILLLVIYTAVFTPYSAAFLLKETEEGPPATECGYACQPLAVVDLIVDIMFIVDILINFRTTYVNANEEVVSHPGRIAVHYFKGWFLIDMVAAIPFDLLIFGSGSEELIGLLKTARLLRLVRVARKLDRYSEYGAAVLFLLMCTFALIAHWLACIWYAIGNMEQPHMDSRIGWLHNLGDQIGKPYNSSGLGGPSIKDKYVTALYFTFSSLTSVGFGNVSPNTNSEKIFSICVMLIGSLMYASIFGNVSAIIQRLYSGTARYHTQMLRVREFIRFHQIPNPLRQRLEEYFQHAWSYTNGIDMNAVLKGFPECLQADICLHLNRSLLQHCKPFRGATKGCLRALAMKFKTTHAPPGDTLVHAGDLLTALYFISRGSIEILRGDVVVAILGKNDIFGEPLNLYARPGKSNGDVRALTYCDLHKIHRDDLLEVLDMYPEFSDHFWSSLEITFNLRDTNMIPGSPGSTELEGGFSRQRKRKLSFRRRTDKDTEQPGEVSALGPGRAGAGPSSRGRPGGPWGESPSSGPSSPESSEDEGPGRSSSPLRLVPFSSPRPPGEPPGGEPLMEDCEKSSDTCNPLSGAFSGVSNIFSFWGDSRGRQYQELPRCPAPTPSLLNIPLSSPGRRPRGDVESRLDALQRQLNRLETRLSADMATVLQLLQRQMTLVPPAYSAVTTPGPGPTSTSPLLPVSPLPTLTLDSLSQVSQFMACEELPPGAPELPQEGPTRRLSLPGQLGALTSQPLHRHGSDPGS

Row | SMILES | Stabilty [1] [%] | solubility kinetic [2] [µM] | IC50 (Cytochrome P450 1A2) [µM] | IC50 (Gamma-secretase) [µM] | IC50 (Cytochrome P450 3A4) [µM] | IC50 (Cytochrome P450 2D6) [µM] | IC50 (Cytochrome P450 2C19) [µM] | Stabilty [3] [%] | IC50 (Cytochrome P450 2C9) [µM] | Stabilty [4] [%] | IC50 [5] [µM] | Vdss [6] [L/kg] | Cmax [7] [ng/mL] | AUC [8] [ng·h/mL] | AUClast [9] [ng·h/mL] | t1/2 [10] [h] | Tmax [12] [h] | BPR [13] | F [14] [%] | Papp [15] | further results
1 | COc1nc(-c2csc(Nc3c4c(nn3C3CCC3)CCCC4)n2)ccc1-n1cnc(C)c1 | 9.5 | 30 (≈ 13.8 µg/mL) | > 100 | 0.064 | 0.59 | > 100 | 1.6 | 42 | 0.66 | 44 | – | – | – | – | – | – | – | – | – | – | –
2 | COc1nc(-c2csc(Nc3c4c(nn3CCF)CCC4)n2)ccc1-n1cnc(C)c1 | 58 | 23 (≈ 10.1 µg/mL) | > 100 | 0.064 | 10.5 | > 100 | 35 | 68 | > 100 | 60 | 2.88 | – | – | – | – | – | – | – | – | – | –
3 | COc1nc(-c2csc(Nc3c4c(nn3CCO)CCC4)n2)ccc1-n1cnc(C)c1 | 42 | 29 (≈ 12.7 µg/mL) | > 100 | 0.075 | < 0.05 | > 100 | 9.2 | 86 | 50 | 73 | – | – | – | – | – | – | – | – | – | – | –
4 | CCn1nc(C(F)(F)F)cc1Nc1nc(-c2ccc(-n3cnc(C)c3)c(OC)n2)cs1 | 84 | 15 (≈ 6.74 µg/mL) | 9.1 | 0.058 | 5.3 | > 100 | 12 | 96 | 47 | 71 | – | 3.64 | 359 | 623 | 605 | 1.6 | 1 | 0.62 | 76 | 23.3 10^-6 cm/s | AUC [11]: 2369 ng·h/mL; Cmax [16]: 470 ng/mL; Tmax [17]: 4.98 min; AUClast [18]: 1727 ng·h/mL; BPR [19]: 0.73
5 | COc1nc(-c2csc(Nc3cc(C(C)(C)C)nn3C(C)C)n2)ccc1-n1cnc(C)c1 | 21 | 23 (≈ 10.4 µg/mL) | > 100 | 0.064 | 2.3 | > 100 | 14 | 75 | 14 | 40 | – | – | – | – | – | – | – | – | – | – | –
6 | CCn1nc(C2(C)CC2)cc1Nc1nc(-c2ccc(-n3cnc(C)c3)c(OC)n2)cs1 | 67 | 6.7 (≈ 2.92 µg/mL) | > 100 | 0.032 | 4.1 | > 100 | > 100 | 73 | > 100 | 81 | 12.3 | 3.609 | 384 | 1378 | 1247 | 3.84 | 2 | 0.57 | 63.8 | 18.5 10^-6 cm/s | Ratio [20]: 1.3; Cmax [16]: 592 ng/mL; Tmax [17]: 4.98 min; AUClast [18]: 3976 ng·h/mL; BPR [19]: 0.62
